From ChEMBL document CHEMBL3045640, “Synthesis and insecticidal activity of novel carbamate derivatives as potential dual-binding site acetylcholinesterase inhibitors” (J Agric Food Chem, 2010)
pIC50: −log10 of the molar value.

Legend:
[1] = target: Acetylcholinesterase (Musca domestica) (UniProt Q7YWJ9); experiment: Dual-site binding inhibition of AChE in Musca domestica (house fly) brain at 100 mg/l
[2] = target: Acetylcholinesterase (Musca domestica, UniProt Q7YWJ9); experiment: Dual-site binding inhibition of AChE in Musca domestica (house fly) brain; type: tissue-based
Chain of Acetylcholinesterase (Q7YWJ9 whole entry): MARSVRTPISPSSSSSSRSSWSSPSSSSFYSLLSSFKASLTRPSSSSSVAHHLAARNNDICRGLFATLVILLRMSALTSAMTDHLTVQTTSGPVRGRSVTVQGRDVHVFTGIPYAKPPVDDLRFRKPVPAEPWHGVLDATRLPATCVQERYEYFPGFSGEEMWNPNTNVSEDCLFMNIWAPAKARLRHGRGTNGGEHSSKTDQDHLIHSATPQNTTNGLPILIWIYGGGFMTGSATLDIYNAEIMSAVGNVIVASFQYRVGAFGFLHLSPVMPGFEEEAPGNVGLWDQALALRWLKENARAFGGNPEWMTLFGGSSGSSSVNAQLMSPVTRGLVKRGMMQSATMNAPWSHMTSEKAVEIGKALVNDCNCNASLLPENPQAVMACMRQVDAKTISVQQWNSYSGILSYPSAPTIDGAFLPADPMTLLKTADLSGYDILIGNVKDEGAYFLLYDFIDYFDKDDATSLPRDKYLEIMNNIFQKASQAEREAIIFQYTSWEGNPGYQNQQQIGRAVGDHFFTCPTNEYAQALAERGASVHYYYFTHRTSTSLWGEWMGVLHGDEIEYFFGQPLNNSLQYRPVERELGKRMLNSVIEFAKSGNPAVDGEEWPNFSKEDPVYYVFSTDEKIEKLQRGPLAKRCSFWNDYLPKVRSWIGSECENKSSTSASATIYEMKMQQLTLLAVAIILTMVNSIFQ
Summary of the method: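 Enzyme was prepared from heads of adult houseflies, females and males in a 1:1 ratio. The inhibition procedure followed previously reported methods.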

[3] = tested on: Lipaphis erysimi; experiment: In vivo insecticidal activity against apterous adult stage of Lipaphis erysimi (mustard aphids) in chinese cabbage leaves assessed as mortality at 300 mg/l at 25 degC treated for 10 secs measured after 24 hr; type: functional
Summary of the method: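 Aphids were reared at 25 (±1) °C, 60 (±5)% RH and a 14 h photoperiod. Acetone stocks at 10 g/L were diluted with water containing 0.1% Triton X-100. Chinese cabbage leaf disks carrying 35 apterous adults were dipped for 10 s, dried, then held at 25 °C. Mortality was scored at 24 h against untreated controls. Three replicates were run, and corrected mortality was calculated.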

[4] = target: Acetylcholinesterase (Musca domestica) (UniProt Q7YWJ9); experiment: Ratio of MT IC50 to compound IC50 for AChE in Musca domestica (house fly) brain
[5] = target: Acetylcholinesterase (Musca domestica) (UniProt Q7YWJ9); experiment: Ratio of MH IC50 to compound IC50 for AChE in Musca domestica (house fly) brain

Chain of Acetylcholinesterase (Musca domestica) (Q7YWJ9 1-692): as the sequence (Q7YWJ9 whole entry) above

Row | Compound | inhibition [1] [%] | pIC50 [2] | mortality at 300 µg/mL [3] [%] | Ratio IC50 [4] | Ratio IC50 [5]
1 | CNC(=O)Oc1ccccc1 [PHENYL METHYLCARBAMATE] | 46 | 3.12 | 76 | – | –
2 | CNC(=O)Oc1cccc(OCCCOc2ccc([N+](=O)[O-])cc2)c1 | 69 | 4.15 | 89 | 2 | 11
3 | CNC(=O)Oc1cccc(OCCOc2ccc(C(F)(F)F)cc2)c1 | 20 | – | – | – | –
4 | CNC(=O)Oc1cccc(OC/C=C/COc2ccc([N+](=O)[O-])cc2)c1 | 45 | – | – | – | –
5 | CNC(=O)Oc1ccccc1OCCCOc1ccc(C(F)(F)F)cc1 | 25 | – | – | – | –
6 | CN(C)C(=O)Oc1cccc(OCCCCOc2ccc(C(F)(F)F)cc2)c1 | 20 | – | – | – | –
7 | CNC(=O)Oc1cccc(OCCCCOc2ccc(C(F)(F)F)cc2)c1 | 62 | 3.97 | 92 | 1 | 7
8 | CNC(=O)Oc1cccc(OCCCOc2ccc(C(F)(F)F)cc2)c1 | 61 | 3.98 | 85 | 1 | 7
9 | CNC(=O)Oc1ccccc1OCCOc1ccc(C(F)(F)F)cc1 | 13 | – | – | – | –
10 | CN(C)C(=O)Oc1ccc(OCCOc2ccc(C(F)(F)F)cc2)cc1 | 6 | – | – | – | –
11 | CNC(=O)Oc1ccc(OCCOc2ccc(C(F)(F)F)cc2)cc1 | 2 | – | – | – | –
12 | CN(C)C(=O)Oc1ccccc1OCCCCOc1ccc(C(F)(F)F)cc1 | 7 | – | – | – | –
13 | CNC(=O)Oc1cccc(OCCCCOc2ccccc2[N+](=O)[O-])c1 | 80 | 4.21 | 93 | 2 | 13
14 | CN(C)C(=O)Oc1cccc(OC/C=C/COc2ccc(C(F)(F)F)cc2)c1 | 13 | – | – | – | –
15 | CNC(=O)Oc1cccc(OCCCCOc2ccc([N+](=O)[O-])cc2)c1 | 80 | 4.34 | 92 | 3 | 17
16 | CNC(=O)Oc1cccc(OCCCCOc2ccc(Cl)cc2)c1 | 30 | – | – | – | –
17 | CNC(=O)Oc1ccc(OCCCCOc2ccc(C(F)(F)F)cc2)cc1 | 4 | – | – | – | –

Row | Compound | inhibition [1] [%] | pIC50 [2] | mortality at 300 µg/mL [3] [%] | Ratio IC50 [4] | Ratio IC50 [5]
18 | CNC(=O)Oc1ccccc1OCCCCOc1ccc(C(F)(F)F)cc1 | 19 | – | – | – | –
19 | CNC(=O)Oc1ccc(OCCCOc2ccc(C(F)(F)F)cc2)cc1 | 2 | – | – | – | –
20 | CN(C)C(=O)Oc1ccc(OCCCCOc2ccc(C(F)(F)F)cc2)cc1 | 6 | – | – | – | –
21 | CNC(=O)Oc1cccc(OCCCCOc2cccc([N+](=O)[O-])c2)c1 | 92 | 4.92 | 98 | 12 | 62
22 | CNC(=O)Oc1cccc(OC/C=C/COc2ccc(C(F)(F)F)cc2)c1 | 12 | – | – | – | –
23 | CNC(=O)Oc1cccc(OCCCCOc2ccccc2OC)c1 | 46 | – | – | – | –
24 | CN(C)C(=O)Oc1cccc(OCCCOc2ccc(C(F)(F)F)cc2)c1 | 27 | – | – | – | –
25 | CNC(=O)Oc1ccccc1OC/C=C/COc1ccc(C(F)(F)F)cc1 | 17 | – | – | – | –
26 | CN(C)C(=O)Oc1cccc(OCCOc2ccc(C(F)(F)F)cc2)c1 | 8 | – | – | – | –
27 | CN(C)C(=O)Oc1ccccc1OCCCOc1ccc(C(F)(F)F)cc1 | 25 | – | – | – | –
28 | CNC(=O)Oc1cccc(C)c1 [METOLCARB] | – | 3.82 | 97 | – | –
29 | CN(C)C(=O)Oc1ccccc1OCCOc1ccc(C(F)(F)F)cc1 | 15 | – | – | – | –
30 | CN(C)C(=O)Oc1ccc(OCCCOc2ccc(C(F)(F)F)cc2)cc1 | 1 | – | – | – | –
31 | CN(C)C(=O)Oc1ccc(OC/C=C/COc2ccc(C(F)(F)F)cc2)cc1 | 0 | – | – | – | –
32 | CN(C)C(=O)Oc1ccccc1OC/C=C/COc1ccc(C(F)(F)F)cc1 | 7 | – | – | – | –
33 | CNC(=O)Oc1ccc(OC/C=C/COc2ccc(C(F)(F)F)cc2)cc1 | 3 | – | – | – | –
